Laboratory results: paper PMC2246419 (EMBO Reports, 2008)

Tests used:
[1] = system: PKB Ser 473 phosphorylation in NIH3T3 cells; test: Western blot of serum-stimulated PKB Ser 473 phosphorylation; type: cell-based, mouse
[2] = target: p110α (Bos taurus, UniProt P32871); test: In vitro lipid kinase assay, GST-p110α; type: biochemical
[3] = target: T1, type IIγ PtdInsP kinase (Homo sapiens, UniProt Q8TBX8); test: In vitro lipid kinase assay, type IIγ PtdInsP kinase; type: biochemical; settings: even at 10 μM; data not shown
T1 sequence (Q8TBX8 1-421): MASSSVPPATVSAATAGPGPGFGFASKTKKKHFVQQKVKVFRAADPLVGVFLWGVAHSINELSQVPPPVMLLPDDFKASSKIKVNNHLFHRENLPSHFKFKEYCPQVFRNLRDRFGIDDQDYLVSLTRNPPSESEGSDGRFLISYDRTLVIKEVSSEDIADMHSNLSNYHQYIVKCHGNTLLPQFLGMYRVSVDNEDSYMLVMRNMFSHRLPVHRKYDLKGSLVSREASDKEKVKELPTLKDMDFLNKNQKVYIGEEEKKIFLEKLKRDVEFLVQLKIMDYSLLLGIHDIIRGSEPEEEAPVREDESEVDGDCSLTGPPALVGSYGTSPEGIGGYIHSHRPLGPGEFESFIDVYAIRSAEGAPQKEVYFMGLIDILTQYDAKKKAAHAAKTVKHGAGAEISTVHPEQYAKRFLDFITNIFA

[4] = system: type Iα PtdInsP kinase; test: In vitro lipid kinase assay, type Iα PtdInsP kinase; type: biochemical, mouse
[5] = system: NIH3T3 cells; test: In vivo measurement of phosphoinositide levels in 32P-labelled cells; type: cell-based, mouse; settings: 800 nM
[6] = system: NIH3T3 cells; test: Cell division and growth curves; type: cell-based, mouse; settings: 800 nM
[7] = system: ecotropic MLV retrovirus; test: Viral production assay; type: cell-based, human; settings: 800 nM, TEFLY Mo producer cells
[8] = system: NIH3T3 cells; test: Lysotracker staining of swollen vesicles; type: cell-based, mouse; settings: 800 nM 3 h, Lysotracker Red DND-99
Summary of the method: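 NIH3T3 cells were exposed to test compound at 800 nM for 3 h. Lysotracker Red DND-99 (100 nM) was added to the medium for the final 0.5 h, and the acidotropic dye was imaged in the enlarged vesicles.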

Chain of p110α (P32871 whole entry): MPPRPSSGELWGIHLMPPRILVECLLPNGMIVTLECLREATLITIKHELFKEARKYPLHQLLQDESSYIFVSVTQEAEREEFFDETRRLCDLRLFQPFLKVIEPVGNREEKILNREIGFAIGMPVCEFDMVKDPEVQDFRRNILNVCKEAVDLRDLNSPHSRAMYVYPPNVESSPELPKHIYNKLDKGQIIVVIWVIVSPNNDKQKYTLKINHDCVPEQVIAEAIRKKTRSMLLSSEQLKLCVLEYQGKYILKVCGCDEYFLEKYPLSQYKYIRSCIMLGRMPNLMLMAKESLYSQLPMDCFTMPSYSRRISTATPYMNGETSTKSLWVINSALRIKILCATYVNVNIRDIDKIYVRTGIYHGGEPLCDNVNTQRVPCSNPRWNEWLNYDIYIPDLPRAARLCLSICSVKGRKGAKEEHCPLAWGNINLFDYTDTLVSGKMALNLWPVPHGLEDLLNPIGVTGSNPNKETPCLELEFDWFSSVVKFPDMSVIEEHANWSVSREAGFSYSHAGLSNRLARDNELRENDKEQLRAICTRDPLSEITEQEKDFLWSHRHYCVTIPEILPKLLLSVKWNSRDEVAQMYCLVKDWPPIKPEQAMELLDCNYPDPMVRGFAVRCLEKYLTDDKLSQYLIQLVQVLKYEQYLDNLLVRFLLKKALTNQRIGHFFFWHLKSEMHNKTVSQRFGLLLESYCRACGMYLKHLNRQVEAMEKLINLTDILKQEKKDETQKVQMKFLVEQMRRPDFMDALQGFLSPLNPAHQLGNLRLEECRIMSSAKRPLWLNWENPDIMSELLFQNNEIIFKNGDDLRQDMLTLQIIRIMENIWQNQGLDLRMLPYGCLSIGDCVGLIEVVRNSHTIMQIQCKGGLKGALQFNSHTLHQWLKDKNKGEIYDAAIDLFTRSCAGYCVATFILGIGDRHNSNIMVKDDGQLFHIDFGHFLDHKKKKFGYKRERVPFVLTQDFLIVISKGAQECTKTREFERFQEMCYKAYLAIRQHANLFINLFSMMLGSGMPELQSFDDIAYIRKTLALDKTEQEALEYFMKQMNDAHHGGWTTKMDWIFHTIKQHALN

IC50 ([2]; p110α IC50, 50 μM ATP, 100 μM PtdIns substrate) [µM]	p110α IC50 fold higher than for PIKfyve ([2]; same assay conditions) [fold]	Inhibition of type IIγ PtdInsP kinase [3]	type Iα PtdInsP kinase IC50 fold greater than against PIKfyve [4]	IC50 ([4]; read-out: type Iα PtdInsP kinase IC50, mouse enzyme, data not shown) [µM]	Structure (SMILES)	Effect on serum-stimulated phosphorylation of PKB ([1]; increasing concentrations)	Decrease of PtdIns(3,5)P2 production [5] [%]	Decrease of PtdIns(4,5)P2 [5]	Effect on all other phosphoinositides identified [5]	Effect on PKB Ser 473 phosphorylation ([1]; 800 nM)	Effect on cell division [6]	Reduction of virus released into the medium [7] [%]	Acidification of swollen vesicles [8]
					Oc1cccc(-c2nc(N3CCOCC3)c3oc4ncccc4c3n2)c1 [YM211103]	decreased							
3	~100	did not inhibit	around 100 fold	> 2	Nc1ccc(C(=O)Nc2cccc(-c3nc(N4CCOCC4)c4oc5ncccc5c4n3)c2)cn1 [YM201636]		80	around 20%	remained largely unaltered	no influence	does not inhibit cell division	80	poorly acidified
